Type in all cases: protein-complex assay
Data set [1] concerns C/C(=C\COP(=O)(O)OP(=O)(O)O)CCc1ccc(-c2ccccc2)cc1. The data set can be described thus: Binding affinity for Farnesyltransferase. The procedure, abridged:
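Continuous fluorimetric farnesylation assay with purified recombinant mammalian FTase and dansyl-GCVLS peptide as cosubstrate. FPP analogue or E,E-FPP supplied as a varied substrate in 52 mM Tris–HCl pH 7.0 with 5.8 mM DTT, MgCl₂, ZnCl₂ and 0.4% n-dodecyl-β-D-maltoside. Reaction started with enzyme; fluorescence (ex 350/em 486 nm) recorded for 300 s at 30 °C. Initial fluorescence rates were converted to velocities for Km.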

Data set [2] has as its target T1, Protein farnesyltransferase (Homo sapiens, UniProt P49354+P49356). Put plainly: Inhibitory activity against mammalian protein-Farnesyltransferase. The essentials: (§1)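 Inhibition read in the continuous fluorescence assay with recombinant mammalian FTase and dansyl-GCVLS peptide at 30 °C for 300 s (ex 350/em 486 nm). Tris–HCl pH 7.0 buffer held DTT, MgCl₂, ZnCl₂ and 0.4% dodecyl maltoside. E,E-FPP was fixed while analogue amounts varied; farnesylation rate was measured for each.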

Data set [3] deals with T1, Protein farnesyltransferase. The data set can be described thus: Inhibitory activity against mammalian protein-Farnesyltransferase at 10 uM.
The target is the same in data set [4]. The data set can be described thus: Inhibitory activity against mammalian protein-farnesyltransferase. The essentials:
as §1

A word on the Km: it is the concentration of substrate that gives half-maximal velocity. Consider “Protein farnesyltransferase (Homo sapiens) (from UniProt P49354+P49356)”, for which the Km in data set [1] came out at 0.8 µM.

One may read the IC50 as the concentration needed to halve the response being measured. For `C/C(=C\COP(=O)(O)OP(=O)(O)O)CCc1ccc2ccccc2c1`, the IC50 in data set [2] is 5.4 µM.

In the case of `C/C(=C\COP(=O)(O)OP(=O)(O)O)CCc1ccccc1-c1ccccc1`, in data set [3], the IC50 is greater than 10 µM.

For the compound `C/C(=C\COP(=O)(O)OP(=O)(O)O)COCc1ccc(C(=O)c2ccccc2)cc1`, in data set [4], half-maximal inhibition (IC50) was put at 2.3 µM.

Values taken from ChEMBL document CHEMBL1135118, “Aromatic farnesyl diphosphate analogues: vinyl triflate-mediated synthesis and preliminary enzymatic evaluation” (Bioorg Med Chem Lett, 2002).
